Source: ChEMBL document CHEMBL3616378 (J Med Chem, 2015)

Assays:
[1] = biological target: Voltage-gated inwardly rectifying potassium channel KCNH2 (Homo sapiens, UniProt Q12809); assay: Inhibition of human ERG at 10 uM
[2] = Solubility of the compound in DMSO at 20 uM; format: physicochemical
CYP3A4 = CYP3A4 (Homo sapiens, UniProt P08684); assay: Inhibition of human CYP3A4 at 10 uM; format: ADME
Outline: (§1)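 Inhibition of human CYP isoforms was measured with the compound tested at 10 µM.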

CYP2D6 = CYP2D6 (Homo sapiens, UniProt P10635); assay: Inhibition of human CYP2D6 at 10 uM; format: ADME; outline: as §1
CYP2D6, sequence (P10635 whole entry): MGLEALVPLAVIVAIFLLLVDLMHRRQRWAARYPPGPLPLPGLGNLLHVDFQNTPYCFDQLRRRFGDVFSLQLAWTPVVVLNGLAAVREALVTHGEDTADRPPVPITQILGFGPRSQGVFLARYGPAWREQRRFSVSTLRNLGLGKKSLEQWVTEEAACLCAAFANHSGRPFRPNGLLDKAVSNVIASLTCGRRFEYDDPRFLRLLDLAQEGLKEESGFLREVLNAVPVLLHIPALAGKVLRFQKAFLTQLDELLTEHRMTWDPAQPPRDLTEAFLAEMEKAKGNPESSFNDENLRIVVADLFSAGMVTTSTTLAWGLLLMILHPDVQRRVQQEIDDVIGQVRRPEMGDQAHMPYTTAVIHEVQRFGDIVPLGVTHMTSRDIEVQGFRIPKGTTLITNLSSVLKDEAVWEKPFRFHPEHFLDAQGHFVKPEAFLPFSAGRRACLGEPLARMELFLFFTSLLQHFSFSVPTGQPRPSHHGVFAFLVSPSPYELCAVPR

[3] = AUC (0 to 24 hrs) in Sprague-Dawley rat at 1 mg/kg, ip; format: ADME, organism-based; parameters: dose 1 mg/kg, time < 24 hr, route intraperitoneal; conditions: in vivo
Outline: (§2)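 Fasted male Sprague–Dawley rats (~250 g) received a single dose of compound dissolved in water and adjusted to pH 7–7.5 with NaOH, given iv, by oral gavage or ip. Serial blood samples (11–12 per rat) were drawn from a jugular vein catheter into EDTA and kept frozen. Plasma was mixed with methanol:water (1:1) containing an analogue internal standard for analysis. Mean plasma parameters are reported.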

[4] = Tmax in Sprague-Dawley rat at 3 mg/kg, ip; format: ADME, organism-based; conditions: in vivo
Outline: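 Compound dissolved in water, pH adjusted to 7–7.5 with NaOH; single dose to fasted male Sprague–Dawley rats (~250 g) by oral gavage, intravenous or intraperitoneal route. Serial blood (11–12 samples per rat) from jugular vein catheter into EDTA tubes, centrifuged, frozen; 25 µL plasma mixed with methanol:water (1:1) containing analogue internal standard.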

[5] = AUC (0 to 24 hrs) in Sprague-Dawley rat at 10 mg/kg, ip; format: ADME, organism-based; parameters: dose 10 mg/kg, time < 24 hr, route intraperitoneal; conditions: in vivo; outline: as §2
[6] = Bioavailability in Sprague-Dawley rat at 10 mg/kg, ip; format: ADME, organism-based; conditions: in vivo; outline: as §2
[7] = Plasma concentration in Sprague-Dawley rat at 10 mg/kg, ip after 1 hr; format: ADME, organism-based
Outline: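 Separate experiment: single ip doses of 1, 3 and 10 mg/kg to rats, compound in water adjusted to pH 7–7.5 with NaOH; plasma (with csf) sampled at 0.5, 1 and 4 h; mean plasma concentrations ± SEM reported.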

[8] = Drug level in Sprague-Dawley rat cerebrospinal fluid at 3 mg/kg, ip after 0.5 hrs; format: ADME, organism-based; conditions: read-out: Drug uptake
Outline: (§3)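 Male Sprague–Dawley rats received single ip doses of 1, 3 or 10 mg/kg. Cerebrospinal fluid and plasma levels were determined at 0.5, 1 and 4 h. Mean csf concentration (nM ± SEM) is reported.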

[9] = biological target: Metabotropic glutamate receptor 2 (Homo sapiens, UniProt Q14416); assay: Agonist activity at human recombinant mGlu2 receptor expressed in AV12 cells assessed as stimulation of Ca2+ mobilization after 1 hr by FLIPR assay; format: functional, cell-based
Metabotropic glutamate receptor 2, sequence (Q14416 whole entry): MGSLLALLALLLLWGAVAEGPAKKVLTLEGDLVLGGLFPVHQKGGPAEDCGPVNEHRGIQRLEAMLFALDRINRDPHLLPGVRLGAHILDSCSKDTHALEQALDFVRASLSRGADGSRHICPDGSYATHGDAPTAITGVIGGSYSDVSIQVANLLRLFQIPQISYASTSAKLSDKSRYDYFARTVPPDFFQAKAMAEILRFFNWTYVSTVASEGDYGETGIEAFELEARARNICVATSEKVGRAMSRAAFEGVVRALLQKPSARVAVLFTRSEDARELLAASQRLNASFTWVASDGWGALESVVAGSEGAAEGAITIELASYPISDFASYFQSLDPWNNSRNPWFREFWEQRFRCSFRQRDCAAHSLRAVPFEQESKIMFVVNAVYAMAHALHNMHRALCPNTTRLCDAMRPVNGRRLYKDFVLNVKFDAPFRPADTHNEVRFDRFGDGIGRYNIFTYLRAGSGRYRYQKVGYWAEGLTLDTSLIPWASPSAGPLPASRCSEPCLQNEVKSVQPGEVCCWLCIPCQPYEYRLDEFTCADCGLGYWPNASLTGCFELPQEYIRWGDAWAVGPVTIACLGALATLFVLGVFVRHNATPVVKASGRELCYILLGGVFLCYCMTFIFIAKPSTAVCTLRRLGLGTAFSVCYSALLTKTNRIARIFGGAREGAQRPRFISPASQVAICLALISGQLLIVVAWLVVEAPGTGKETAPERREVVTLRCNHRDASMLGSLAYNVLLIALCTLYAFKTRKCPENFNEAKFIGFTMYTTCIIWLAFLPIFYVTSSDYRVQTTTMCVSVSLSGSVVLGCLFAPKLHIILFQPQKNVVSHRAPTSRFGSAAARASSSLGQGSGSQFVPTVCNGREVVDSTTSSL

[10] = biological target: Metabotropic glutamate receptor 7 (Homo sapiens, UniProt Q14831); assay: Antagonist activity at human recombinant mGlu7 receptor expressed in AV12 cells assessed as inhibition of glutamate-stimulated Ca2+ mobilization after 1 hr by FLIPR assay; format: functional, cell-based
Metabotropic glutamate receptor 7, sequence (Q14831 whole entry): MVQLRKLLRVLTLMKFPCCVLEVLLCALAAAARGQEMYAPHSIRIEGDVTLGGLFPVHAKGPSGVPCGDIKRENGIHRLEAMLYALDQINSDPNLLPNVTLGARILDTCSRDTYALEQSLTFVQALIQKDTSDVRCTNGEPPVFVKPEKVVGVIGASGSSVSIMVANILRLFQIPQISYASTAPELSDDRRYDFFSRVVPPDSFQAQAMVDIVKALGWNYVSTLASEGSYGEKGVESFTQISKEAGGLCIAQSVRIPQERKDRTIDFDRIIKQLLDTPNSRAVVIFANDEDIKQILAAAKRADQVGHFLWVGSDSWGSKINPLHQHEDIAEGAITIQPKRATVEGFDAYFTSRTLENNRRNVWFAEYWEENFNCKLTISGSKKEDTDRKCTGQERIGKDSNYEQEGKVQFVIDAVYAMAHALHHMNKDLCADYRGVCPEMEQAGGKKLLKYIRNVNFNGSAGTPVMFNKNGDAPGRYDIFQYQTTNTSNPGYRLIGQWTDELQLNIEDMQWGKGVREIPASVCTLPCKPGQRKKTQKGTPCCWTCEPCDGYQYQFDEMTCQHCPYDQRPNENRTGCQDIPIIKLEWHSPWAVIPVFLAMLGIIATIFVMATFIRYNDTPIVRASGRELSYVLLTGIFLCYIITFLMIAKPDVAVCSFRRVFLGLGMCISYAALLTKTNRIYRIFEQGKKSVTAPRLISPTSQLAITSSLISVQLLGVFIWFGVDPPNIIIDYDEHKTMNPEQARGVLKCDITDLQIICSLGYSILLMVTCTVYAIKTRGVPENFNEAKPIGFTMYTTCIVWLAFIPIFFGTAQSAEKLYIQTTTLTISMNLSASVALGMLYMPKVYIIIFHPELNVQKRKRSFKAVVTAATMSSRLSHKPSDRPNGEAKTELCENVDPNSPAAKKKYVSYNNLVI

[11] = Drug level in Sprague-Dawley rat cerebrospinal fluid at 1 mg/kg, ip after 4 hrs; format: ADME, organism-based; conditions: read-out: Drug uptake; outline: as §3
Rattus norvegicus = species on record: Rattus norvegicus; assay: Toxicity in Sprague-Dawley rat assessed as impairment of neuromuscular coordination at 300 nM of cerebrospinal fluid concentration by rotarod test; format: organism-based; conditions: in vivo, 0.3 µM

Voltage-gated inwardly rectifying potassium channel KCNH2, sequence (Q12809 whole entry): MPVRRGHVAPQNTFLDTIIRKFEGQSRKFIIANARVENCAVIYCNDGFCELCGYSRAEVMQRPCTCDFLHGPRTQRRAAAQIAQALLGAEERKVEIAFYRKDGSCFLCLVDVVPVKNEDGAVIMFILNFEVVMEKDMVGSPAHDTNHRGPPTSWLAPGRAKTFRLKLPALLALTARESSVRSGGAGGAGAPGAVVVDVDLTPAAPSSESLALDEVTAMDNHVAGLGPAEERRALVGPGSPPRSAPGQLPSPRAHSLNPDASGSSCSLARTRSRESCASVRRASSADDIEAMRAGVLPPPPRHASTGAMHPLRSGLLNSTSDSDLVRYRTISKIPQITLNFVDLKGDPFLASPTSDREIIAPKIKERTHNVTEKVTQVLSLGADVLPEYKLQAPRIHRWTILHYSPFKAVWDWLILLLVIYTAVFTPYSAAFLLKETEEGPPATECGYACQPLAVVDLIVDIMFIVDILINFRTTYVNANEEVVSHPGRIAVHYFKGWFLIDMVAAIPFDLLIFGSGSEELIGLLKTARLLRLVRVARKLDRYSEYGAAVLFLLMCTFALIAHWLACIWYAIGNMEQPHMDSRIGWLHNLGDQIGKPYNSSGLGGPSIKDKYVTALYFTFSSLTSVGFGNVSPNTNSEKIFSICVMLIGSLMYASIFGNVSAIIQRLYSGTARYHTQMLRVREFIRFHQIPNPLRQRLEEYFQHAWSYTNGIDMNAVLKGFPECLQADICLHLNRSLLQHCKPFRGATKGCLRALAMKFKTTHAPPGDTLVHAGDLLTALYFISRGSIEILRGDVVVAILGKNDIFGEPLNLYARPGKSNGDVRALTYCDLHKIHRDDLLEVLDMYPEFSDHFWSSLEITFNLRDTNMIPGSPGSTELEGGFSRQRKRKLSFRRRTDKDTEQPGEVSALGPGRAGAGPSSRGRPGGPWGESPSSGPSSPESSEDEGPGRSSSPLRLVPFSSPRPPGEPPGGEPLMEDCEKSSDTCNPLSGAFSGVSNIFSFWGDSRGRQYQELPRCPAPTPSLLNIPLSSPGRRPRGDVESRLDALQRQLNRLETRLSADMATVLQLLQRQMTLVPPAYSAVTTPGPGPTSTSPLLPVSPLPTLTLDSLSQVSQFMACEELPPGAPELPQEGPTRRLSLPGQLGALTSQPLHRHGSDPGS
CYP3A4, sequence (P08684 whole entry, canonical isoform): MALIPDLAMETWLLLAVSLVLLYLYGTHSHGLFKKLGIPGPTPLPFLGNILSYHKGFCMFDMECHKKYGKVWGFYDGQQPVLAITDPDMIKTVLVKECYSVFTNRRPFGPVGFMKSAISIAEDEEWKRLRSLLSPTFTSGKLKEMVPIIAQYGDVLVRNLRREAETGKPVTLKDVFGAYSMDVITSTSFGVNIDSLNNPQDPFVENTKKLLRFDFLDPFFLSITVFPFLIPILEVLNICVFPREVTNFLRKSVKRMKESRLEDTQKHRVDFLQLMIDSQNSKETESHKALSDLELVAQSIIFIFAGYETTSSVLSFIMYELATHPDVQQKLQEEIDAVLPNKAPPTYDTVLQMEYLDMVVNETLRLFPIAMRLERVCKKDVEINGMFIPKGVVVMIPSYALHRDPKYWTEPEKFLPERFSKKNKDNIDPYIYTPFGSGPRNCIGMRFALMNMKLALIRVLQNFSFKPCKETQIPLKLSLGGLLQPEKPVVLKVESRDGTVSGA

With N[C@@]1(C(=O)O)C[C@@H](Sc2nc[nH]n2)[C@H]2[C@H](C(=O)O)[C@H]21 the “inhibition (INH)” value [1] was “Not Active”, the solubility at 20 µM [2] was > 10 mM and the inhibition at 10 µM (CYP3A4) was < 10%. The inhibition at 10 µM (CYP2D6) was < 10%, the AUC(0-t) at 24 h [3] was 6.01 µM·h and the Tmax [4] was 19.8 min. The AUC(0-t) at 24 h [5] was 43.1 µM·h, the bioavailability [6] was 88% and the concentration at 1 h [7] was 23600 nM. For the same compound, the concentration at 0.5 h [8] was 97.3 nM, the EC50 [9] was 21.1 nM and the IC50 [10] was > 12500 nM. For the same compound, the concentration at 4 h [11] was 9.7 nM and the Activity (Rattus norvegicus) was “Toxic”.
